Measurements as given in the M2OR odorant receptor database.
Changes are numbered by the printed parent chain.

Columns and labels:
Settings in all cases: stereoisomer not certain
OR4S2 (Homo sapiens) = molecular target: T1, OR4S2 (Homo sapiens) (UniProt Q8NH73)
T1 sequence (whole entry): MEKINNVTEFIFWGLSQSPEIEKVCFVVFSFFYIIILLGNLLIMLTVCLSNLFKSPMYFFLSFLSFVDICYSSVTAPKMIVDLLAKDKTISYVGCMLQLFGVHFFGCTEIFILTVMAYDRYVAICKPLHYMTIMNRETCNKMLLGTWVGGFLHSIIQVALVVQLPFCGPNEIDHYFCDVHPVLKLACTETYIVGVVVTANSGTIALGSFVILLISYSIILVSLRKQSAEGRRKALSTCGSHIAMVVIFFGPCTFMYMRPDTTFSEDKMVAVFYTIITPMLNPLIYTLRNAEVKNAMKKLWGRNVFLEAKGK
In short: (§1)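 Values were gathered from published papers (main text and supplementary material), with extra details requested from the original authors when needed, and checked for typos and inconsistencies. Each receptor–molecule pair is called responsive (active) if the original authors judged the measured signal statistically different from baseline, and non-responsive (inactive) otherwise. Assay methods varied by source, often transient mammalian cell-line luciferase assays. Recorded details include cell line, G-protein, co-transfected protein and tags.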

OR4X1 (Homo sapiens) = molecular target: T2, OR4X1 (Homo sapiens) (UniProt Q8NH49)
T2 sequence (whole entry): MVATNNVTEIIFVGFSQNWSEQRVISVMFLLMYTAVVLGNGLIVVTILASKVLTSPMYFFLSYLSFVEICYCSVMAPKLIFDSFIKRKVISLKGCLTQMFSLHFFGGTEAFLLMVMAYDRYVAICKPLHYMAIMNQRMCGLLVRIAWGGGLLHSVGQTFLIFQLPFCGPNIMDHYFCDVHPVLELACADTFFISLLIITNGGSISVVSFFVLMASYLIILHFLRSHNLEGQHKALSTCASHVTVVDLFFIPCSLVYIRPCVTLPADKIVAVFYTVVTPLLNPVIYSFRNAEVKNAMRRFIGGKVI
In short: as §1

OR4X2 (Homo sapiens) = molecular target: T3, OR4X2 (Homo sapiens) (UniProt Q8NGF9)
T3 sequence (whole entry): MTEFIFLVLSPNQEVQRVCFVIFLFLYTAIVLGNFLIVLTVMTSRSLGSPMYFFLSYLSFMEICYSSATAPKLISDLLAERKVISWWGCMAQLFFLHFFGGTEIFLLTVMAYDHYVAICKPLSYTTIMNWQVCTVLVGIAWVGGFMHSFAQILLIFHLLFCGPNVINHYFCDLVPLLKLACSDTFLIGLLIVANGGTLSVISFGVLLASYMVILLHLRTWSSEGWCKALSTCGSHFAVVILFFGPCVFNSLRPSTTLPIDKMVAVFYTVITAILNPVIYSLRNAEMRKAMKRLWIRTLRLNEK
In short: as §1

OR51A2 (Homo sapiens) = molecular target: T4, OR51A2 (Homo sapiens) (UniProt Q8NGJ7)
T4 sequence (whole entry): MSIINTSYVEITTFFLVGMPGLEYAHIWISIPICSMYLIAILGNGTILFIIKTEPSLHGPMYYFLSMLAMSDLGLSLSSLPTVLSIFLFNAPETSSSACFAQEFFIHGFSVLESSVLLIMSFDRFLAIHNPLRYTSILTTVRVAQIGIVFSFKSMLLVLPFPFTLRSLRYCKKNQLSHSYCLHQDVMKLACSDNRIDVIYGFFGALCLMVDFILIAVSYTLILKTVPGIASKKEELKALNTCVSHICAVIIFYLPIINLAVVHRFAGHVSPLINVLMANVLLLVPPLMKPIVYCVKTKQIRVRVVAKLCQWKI
In short: as §1

OR51A4 (Homo sapiens) = molecular target: T5, OR51A4 (Homo sapiens) (UniProt Q8NGJ6)
T5 sequence (whole entry): T4 sequence (whole entry) with G59E, T94I, S97N, S167N, P227L, E235Q, G267R, M288T, K289N, W311R
In short: as §1

OR51A7 (Homo sapiens) = molecular target: T6, OR51A7 (Homo sapiens) (UniProt Q8NH64)
T6 sequence (whole entry): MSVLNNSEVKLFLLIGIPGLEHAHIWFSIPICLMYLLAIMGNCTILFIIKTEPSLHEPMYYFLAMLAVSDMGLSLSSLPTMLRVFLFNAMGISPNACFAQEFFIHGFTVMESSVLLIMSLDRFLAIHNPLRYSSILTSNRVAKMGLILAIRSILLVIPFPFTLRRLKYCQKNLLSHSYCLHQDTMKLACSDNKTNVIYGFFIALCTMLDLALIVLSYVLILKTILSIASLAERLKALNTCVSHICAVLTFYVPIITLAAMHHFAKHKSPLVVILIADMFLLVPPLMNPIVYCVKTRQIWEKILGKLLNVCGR
In short: as §1

OR51B2 (Homo sapiens) = molecular target: T7, OR51B2 (Homo sapiens) (UniProt Q9Y5P1)
T7 sequence (whole entry): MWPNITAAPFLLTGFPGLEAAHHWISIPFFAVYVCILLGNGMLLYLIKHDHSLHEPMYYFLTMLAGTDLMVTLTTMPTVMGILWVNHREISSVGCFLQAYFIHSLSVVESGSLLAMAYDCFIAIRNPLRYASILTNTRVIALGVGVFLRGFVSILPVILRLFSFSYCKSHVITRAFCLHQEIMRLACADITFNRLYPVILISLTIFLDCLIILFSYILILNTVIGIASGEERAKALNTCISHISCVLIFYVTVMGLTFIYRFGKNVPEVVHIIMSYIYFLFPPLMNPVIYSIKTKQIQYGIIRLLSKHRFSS
In short: as §1

OR51B4 (Homo sapiens) = molecular target: T8, OR51B4 (Homo sapiens) (UniProt Q9Y5P0)
T8 sequence (whole entry): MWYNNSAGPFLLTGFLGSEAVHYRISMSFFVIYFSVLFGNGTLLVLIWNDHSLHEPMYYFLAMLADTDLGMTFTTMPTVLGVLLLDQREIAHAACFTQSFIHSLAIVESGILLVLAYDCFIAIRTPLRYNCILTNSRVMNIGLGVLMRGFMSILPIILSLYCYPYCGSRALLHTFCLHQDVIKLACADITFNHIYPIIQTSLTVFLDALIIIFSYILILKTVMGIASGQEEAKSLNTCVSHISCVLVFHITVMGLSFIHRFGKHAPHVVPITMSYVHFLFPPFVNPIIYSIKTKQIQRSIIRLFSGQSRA
In short: as §1

OR51B5 (Homo sapiens) = molecular target: T9, OR51B5 (Homo sapiens) (UniProt Q9H339)
T9 sequence (whole entry): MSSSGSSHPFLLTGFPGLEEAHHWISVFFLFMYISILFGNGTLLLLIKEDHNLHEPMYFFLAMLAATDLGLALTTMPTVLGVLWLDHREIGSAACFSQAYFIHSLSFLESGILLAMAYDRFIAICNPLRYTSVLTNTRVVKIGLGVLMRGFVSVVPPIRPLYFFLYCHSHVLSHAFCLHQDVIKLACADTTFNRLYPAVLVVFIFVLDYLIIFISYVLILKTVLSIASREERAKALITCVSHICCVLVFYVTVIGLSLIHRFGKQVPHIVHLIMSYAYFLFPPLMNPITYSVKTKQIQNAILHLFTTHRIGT
In short: as §1

OR51B6 (Homo sapiens) = molecular target: T10, OR51B6 (Homo sapiens) (UniProt Q9H340)
T10 sequence (whole entry): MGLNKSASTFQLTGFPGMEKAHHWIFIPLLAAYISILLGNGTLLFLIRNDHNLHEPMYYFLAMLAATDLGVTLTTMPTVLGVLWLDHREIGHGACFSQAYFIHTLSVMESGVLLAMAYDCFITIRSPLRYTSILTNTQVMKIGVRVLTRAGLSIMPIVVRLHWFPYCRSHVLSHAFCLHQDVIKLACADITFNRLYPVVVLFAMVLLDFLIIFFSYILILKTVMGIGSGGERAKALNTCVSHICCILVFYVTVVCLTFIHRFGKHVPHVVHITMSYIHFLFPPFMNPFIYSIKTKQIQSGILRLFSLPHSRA
In short: as §1

OR51D1 (Homo sapiens) = molecular target: T11, OR51D1 (Homo sapiens) (UniProt Q8NGF3)
T11 sequence (whole entry): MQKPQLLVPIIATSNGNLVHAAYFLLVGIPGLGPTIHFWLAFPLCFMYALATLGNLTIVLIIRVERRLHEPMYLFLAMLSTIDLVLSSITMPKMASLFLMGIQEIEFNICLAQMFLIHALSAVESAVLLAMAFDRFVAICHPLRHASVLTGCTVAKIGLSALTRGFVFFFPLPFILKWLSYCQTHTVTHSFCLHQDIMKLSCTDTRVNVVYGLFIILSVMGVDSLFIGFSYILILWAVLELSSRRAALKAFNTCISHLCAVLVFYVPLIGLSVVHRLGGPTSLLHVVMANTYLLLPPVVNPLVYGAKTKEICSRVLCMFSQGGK
In short: as §1

OR51E1 (Homo sapiens) = molecular target: T12, OR51E1 (Homo sapiens) (UniProt Q8TCB6)
T12 sequence (whole entry): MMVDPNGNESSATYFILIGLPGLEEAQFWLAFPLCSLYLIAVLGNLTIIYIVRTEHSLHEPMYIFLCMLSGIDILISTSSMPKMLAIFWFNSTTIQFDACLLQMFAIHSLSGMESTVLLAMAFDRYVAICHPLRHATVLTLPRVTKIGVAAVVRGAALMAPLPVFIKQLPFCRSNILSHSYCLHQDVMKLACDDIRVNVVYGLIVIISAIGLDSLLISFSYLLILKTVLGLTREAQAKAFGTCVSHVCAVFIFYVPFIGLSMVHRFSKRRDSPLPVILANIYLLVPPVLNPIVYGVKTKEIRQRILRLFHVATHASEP
In short: as §1

OR51E2 (Homo sapiens) = molecular target: T13, OR51E2 (Homo sapiens) (UniProt Q9H255)
T13 sequence (whole entry): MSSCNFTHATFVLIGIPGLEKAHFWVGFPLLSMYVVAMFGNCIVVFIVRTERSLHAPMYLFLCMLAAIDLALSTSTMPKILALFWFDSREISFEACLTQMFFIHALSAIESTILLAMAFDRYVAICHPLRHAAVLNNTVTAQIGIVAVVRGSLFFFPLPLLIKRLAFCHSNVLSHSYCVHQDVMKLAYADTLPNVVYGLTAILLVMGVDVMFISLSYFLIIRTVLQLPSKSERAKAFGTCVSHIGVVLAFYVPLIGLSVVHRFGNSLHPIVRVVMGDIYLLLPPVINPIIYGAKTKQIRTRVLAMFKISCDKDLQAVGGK
In short: as §1

OR51F2 (Homo sapiens) = molecular target: T14, OR51F2 (Homo sapiens) (UniProt Q8NH61)
T14 sequence (whole entry): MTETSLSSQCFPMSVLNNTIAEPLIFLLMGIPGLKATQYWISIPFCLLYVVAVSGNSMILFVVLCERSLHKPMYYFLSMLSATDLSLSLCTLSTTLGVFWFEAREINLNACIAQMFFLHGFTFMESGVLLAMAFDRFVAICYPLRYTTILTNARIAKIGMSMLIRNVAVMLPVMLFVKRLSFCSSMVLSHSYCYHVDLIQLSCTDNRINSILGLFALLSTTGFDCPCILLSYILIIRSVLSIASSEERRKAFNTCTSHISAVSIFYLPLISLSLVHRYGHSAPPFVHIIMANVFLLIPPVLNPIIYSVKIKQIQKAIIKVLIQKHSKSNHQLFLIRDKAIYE
In short: as §1

OR51G1 (Homo sapiens) = molecular target: T15, OR51G1 (Homo sapiens) (UniProt Q8NGK1)
T15 sequence (whole entry): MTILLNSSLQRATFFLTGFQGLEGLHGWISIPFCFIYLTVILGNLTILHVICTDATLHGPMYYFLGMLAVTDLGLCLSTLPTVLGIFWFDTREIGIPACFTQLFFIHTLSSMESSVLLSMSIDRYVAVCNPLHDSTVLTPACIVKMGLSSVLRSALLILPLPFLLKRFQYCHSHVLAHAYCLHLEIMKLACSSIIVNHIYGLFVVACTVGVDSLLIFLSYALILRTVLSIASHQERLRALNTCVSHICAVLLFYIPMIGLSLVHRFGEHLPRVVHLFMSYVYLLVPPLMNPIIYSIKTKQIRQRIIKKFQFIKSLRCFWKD
In short: as §1

OR51G2 (Homo sapiens) = molecular target: T16, OR51G2 (Homo sapiens) (UniProt Q8NGK0)
T16 sequence (whole entry): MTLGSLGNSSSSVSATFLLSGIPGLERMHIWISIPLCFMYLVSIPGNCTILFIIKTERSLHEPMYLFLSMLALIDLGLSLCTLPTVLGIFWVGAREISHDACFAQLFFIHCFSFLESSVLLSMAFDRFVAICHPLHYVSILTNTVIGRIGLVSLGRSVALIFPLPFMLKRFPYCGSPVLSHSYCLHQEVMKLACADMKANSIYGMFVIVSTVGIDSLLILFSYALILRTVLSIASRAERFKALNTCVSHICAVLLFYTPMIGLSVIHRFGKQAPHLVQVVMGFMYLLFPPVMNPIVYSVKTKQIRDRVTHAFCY
In short: as §1

OR51I1 (Homo sapiens) = molecular target: T17, OR51I1 (Homo sapiens) (UniProt Q9H343)
T17 sequence (whole entry): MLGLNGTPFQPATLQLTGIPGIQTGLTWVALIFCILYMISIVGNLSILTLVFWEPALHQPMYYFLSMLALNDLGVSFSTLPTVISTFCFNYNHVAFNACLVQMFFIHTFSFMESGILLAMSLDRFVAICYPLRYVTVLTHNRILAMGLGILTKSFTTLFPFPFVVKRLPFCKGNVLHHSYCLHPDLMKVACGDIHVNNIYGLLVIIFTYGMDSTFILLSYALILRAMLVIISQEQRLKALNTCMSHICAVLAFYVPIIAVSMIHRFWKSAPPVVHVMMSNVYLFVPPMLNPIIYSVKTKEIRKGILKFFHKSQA
In short: as §1

Measured: odorant receptor agonist call

CCCC(S)CCOC(C)=O (configuration not stated)
inactive: OR4S2 (Homo sapiens) | OR4X1 (Homo sapiens) | OR4X2 (Homo sapiens) | OR51A2 (Homo sapiens) | OR51A4 (Homo sapiens) | OR51A7 (Homo sapiens) | OR51B2 (Homo sapiens) | OR51B4 (Homo sapiens) | OR51B5 (Homo sapiens) | OR51B6 (Homo sapiens) | OR51D1 (Homo sapiens) | OR51E1 (Homo sapiens) | OR51E2 (Homo sapiens) | OR51F2 (Homo sapiens) | OR51G1 (Homo sapiens) | OR51G2 (Homo sapiens) | OR51I1 (Homo sapiens)
